Measurements published in ChEMBL document CHEMBL1145524, “Structure-based activity prediction for an enzyme of unknown function” (Nature, 2007).

Tests used:
[1] = biological target: T1, Adenosylhomocysteinase (Thermotoga maritima (strain ATCC 43589 / MSB8 / DSM 3109 / JCM 10099)) (UniProt O51933); test: (§1) Activity of Thermotoga maritima S-adenosyl-L-homocysteine hydrolase Tm0172 assessed as homocysteine hydrolysis
T1 sequence (whole entry): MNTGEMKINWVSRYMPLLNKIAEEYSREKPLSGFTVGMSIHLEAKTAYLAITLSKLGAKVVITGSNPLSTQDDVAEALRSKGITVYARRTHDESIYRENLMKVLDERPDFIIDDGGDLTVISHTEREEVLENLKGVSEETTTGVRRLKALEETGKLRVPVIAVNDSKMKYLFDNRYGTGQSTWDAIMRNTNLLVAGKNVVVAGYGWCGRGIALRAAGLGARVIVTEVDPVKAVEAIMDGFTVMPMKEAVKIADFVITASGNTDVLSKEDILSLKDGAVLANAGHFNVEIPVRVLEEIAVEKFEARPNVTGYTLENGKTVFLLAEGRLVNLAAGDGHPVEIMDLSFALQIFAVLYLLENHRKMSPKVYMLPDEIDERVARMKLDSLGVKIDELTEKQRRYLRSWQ
Method in brief: (§2)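 Tm0172 expressed in E. coli (arabinose induction), heat-treated 65 °C and purified on chelating Sepharose as His-tagged protein. Assay: 100 mM HEPES pH 8.0, 1.0 mM DTNB, 1.0 mM EDTA, 13 μM Tm0172, substrate up to 10 mM, 30 °C. kcat and kcat/Km obtained by fitting initial velocities to the Michaelis–Menten equation.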

[2] = substrate: Nc1ncnc2c1ncn2[C@@H]1O[C@H](CSCC[C@H](N)C(=O)O)[C@@H](O)[C@H]1O; test: as §1; method in brief: as §2
[3] = substrate: Nc1ncnc2c1ncn2[C@@H]1O[C@H](CSCC[C@H](N)C(=O)O)[C@@H](O)[C@H]1O; test: Ratio of Kcat to Km for Thermotoga maritima S-adenosyl-L-homocysteine hydrolase Tm0172 assessed as homocysteine hydrolysis; method in brief: as §2
[4] = substrate: CSC[C@H]1O[C@@H](n2cnc3c(N)ncnc32)[C@H](O)[C@@H]1O; test: (§3) Activity of Thermotoga maritima S-adenosyl-homocysteine deaminase Tm0936 assessed as ammonia production
Method in brief: (§4)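 Recombinant Tm0936 was expressed in E. coli, heat-treated at 65 °C, then purified by anion exchange and gel filtration (Zn-containing). Ammonia release was coupled to glutamate dehydrogenase, with NADH loss read at 340 nm. Assay: 100 mM HEPES pH 8.0, 7.4 mM α-ketoglutarate, 0.4 mM NADH, 6 units GDH, 30 °C. kcat and kcat/Km came from fitting initial velocities versus substrate concentration.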

[5] = substrate: C[S+](CC[C@H](N)C(=O)[O-])C[C@H]1O[C@@H](n2cnc3c(N)ncnc32)[C@H](O)[C@@H]1O; test: as §3; method in brief: as §4
[6] = substrate: Nc1ncnc2c1ncn2[C@@H]1O[C@H](CO)[C@@H](O)[C@H]1O; test: as §3; method in brief: as §4
[7] = substrate: Nc1ncnc2c1ncn2[C@@H]1O[C@H](COP(=O)(O)O)[C@@H](O)[C@H]1O; test: as §3; method in brief: as §4
[8] = substrate: Nc1ncnc2c1ncn2[C@@H]1O[C@H](CSCC[C@H](N)C(=O)O)[C@@H](O)[C@H]1O; test: as §3; method in brief: as §4
[9] = substrate: CSC[C@H]1O[C@@H](n2cnc3c(N)ncnc32)[C@H](O)[C@@H]1O; test: (§5) Ratio of Kcat to Km for Thermotoga maritima S-adenosyl-homocysteine deaminase Tm0936 assessed as ammonia production; method in brief: as §4
[10] = substrate: Nc1ncnc2c1ncn2[C@@H]1O[C@H](CO)[C@@H](O)[C@H]1O; test: as §5; method in brief: as §4
[11] = substrate: Nc1ncnc2c1ncn2[C@@H]1O[C@H](CSCC[C@H](N)C(=O)O)[C@@H](O)[C@H]1O; test: as §5; method in brief: as §4

Molecule: Nc1ncnc2c1ncn2[C@@H]1O[C@H](CSCC[C@H](N)C(=O)O)[C@@H](O)[C@H]1O
- kcat [1]: 0.004 s⁻¹

B1: Adenosylhomocysteinase (Thermotoga maritima (strain ATCC 43589 / MSB8 / DSM 3109 / JCM 10099)), O51933 (protein)
chain: MNTGEMKINWVSRYMPLLNKIAEEYSREKPLSGFTVGMSIHLEAKTAYLAITLSKLGAKVVITGSNPLSTQDDVAEALRSKGITVYARRTHDESIYRENLMKVLDERPDFIIDDGGDLTVISHTEREEVLENLKGVSEETTTGVRRLKALEETGKLRVPVIAVNDSKMKYLFDNRYGTGQSTWDAIMRNTNLLVAGKNVVVAGYGWCGRGIALRAAGLGARVIVTEVDPVKAVEAIMDGFTVMPMKEAVKIADFVITASGNTDVLSKEDILSLKDGAVLANAGHFNVEIPVRVLEEIAVEKFEARPNVTGYTLENGKTVFLLAEGRLVNLAAGDGHPVEIMDLSFALQIFAVLYLLENHRKMSPKVYMLPDEIDERVARMKLDSLGVKIDELTEKQRRYLRSWQ
- Km [2]: 21 µM
- kcat/Km [3]: 1.1 10^2/M/s

B2: 5-methylthioadenosine/S-adenosylhomocysteine deaminase (Thermotoga maritima (strain ATCC 43589 / MSB8 / DSM 3109 / JCM 10099)), Q9X034 (protein)
chain: MIIGNCLILKDFSSEPFWGAVEIENGTIKRVLQGEVKVDLDLSGKLVMPALFNTHTHAPMTLLRGVAEDLSFEEWLFSKVLPIEDRLTEKMAYYGTILAQMEMARHGIAGFVDMYFHEEWIAKAVRDFGMRALLTRGLVDSNGDDGGRLEENLKLYNEWNGFEGRIFVGFGPHSPYLCSEEYLKRVFDTAKSLNAPVTIHLYETSKEEYDLEDILNIGLKEVKTIAAHCVHLPERYFGVLKDIPFFVSHNPASNLKLGNGIAPVQRMIEHGMKVTLGTDGAASNNSLNLFFEMRLASLLQKAQNPRNLDVNTCLKMVTYDGAQAMGFKSGKIEEGWNADLVVIDLDLPEMFPVQNIKNHLVHAFSGEVFATMVAGKWIYFDGEYPTIDSEEVKRELARIEKELYSS
- Km [4]: 44 µM
- kcat [4]: 7.2 s⁻¹
- kcat [5]: 1 10^-3/s
- Km [6]: 250 µM
- kcat [6]: 2.3 s⁻¹
- kcat [7]: 1 10^-3/s
- Km [8]: 210 µM
- kcat [8]: 12.2 s⁻¹
- kcat/Km [9]: 1.5 10^5/M/s
- kcat/Km [10]: 9.2 10^3/M/s
- kcat/Km [11]: 5.8 10^4/M/s
